Test results taken from PubChem BioAssay.
Calls of active or inactive are those of the source.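 The calls were made as follows, unless noted: active = mean duplicate potentiation above the buffer control mean plus 5 SD of buffer wells; inactive = the rest.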

What was measured:
[1] = nonspecific flux increase, KCNQ1-free cells – parental CHO cells, counter-screen for KCNQ1 potentiator project (AID 493006;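 active = duplicate-averaged activation above buffer control mean plus 5 SD of those controls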); settings: parental CHO-K1 cells, FluxOR thallium flux, at 10 µM; active compounds read high
In short: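 Benchmarks – buffer and R-L3 controls · Assay system – untransfected host CHO-K1 cells with FluxOR thallium dye · Measure – fluorescence change ratio scaled 0% buffer, 100% R-L3 · Technique – kinetic thallium-flux fluorescence · Timing – overnight 37 °C plating, 90 min RT dye, 20 min compound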

[2] = biological target: Potassium voltage-gated channel subfamily KQT member 1 (Homo sapiens) (UniProt P51787); test: enhancement of KCNQ1 channel thallium flux – FluxOR thallium flux, CHO cells, duplicates, confirmation (AID 493007;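 active = potentiation averaged over duplicate wells exceeding buffer-only control mean by more than 3 SD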;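 as to outcome: cells depolarized by a potassium plus thallium sulfate stimulus after compound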); settings: KCNQ1 cell line, FluxOR thallium flux fluorescence, at 10 µM; active compounds read high, % of reference activator effect, buffer zero
In short: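 Material: CHO cells stably expressing the KCNQ1 potassium channel / Times: dye 90 min then compound 20 min, both at room temperature / Detection: kinetic thallium influx fluorescence with FluxOR dye, 10 s baseline, 110 s post-stimulus / Benchmarks: buffer-only wells as 0% and R-L3 activator as 100% / Replicates: each compound tested in duplicate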

[3] = biological target: Potassium voltage-gated channel subfamily KQT member 2 (Rattus norvegicus) (UniProt O88943); test: KCNQ2 thallium flux enhancement – KCNQ2-CHO-K1 cells, selectivity assay for KCNQ1 potentiator project (AID 493009); settings: FluxOR thallium flux fluorescence, at 10 µM; active compounds read high, scaled: buffer 0, activator control 100;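 also: assay conditions were tuned for KCNQ1 rather than KCNQ2 modulators; signal is max minus min fluorescence divided by baseline after thallium stimulus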
[4] = biological target: Potassium voltage-gated channel subfamily KQT member 1 (Homo sapiens) (UniProt P51787); test: KCNQ1 activators by electrophysiology – IonWorks patch clamp, KCNQ1-CHO cells, orthogonal assay for KCNQ1 potentiator project, confirmation (AID 493184;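 active = current rise at least 3 SD above the untreated control mean in each of two repeat wells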;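 as to current potentiation: percent change of the same well's current before compound addition so 0% = no change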); settings: automated patch clamp current, at 10 µM; active compounds read high
In short: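 Probe or stimulus: depolarizing pulse to +40 mV from -90 mV; Material: CHO cells carrying KCNQ1; Compound: one dose, 10 µM final; Signal: automated voltage clamp, amphotericin B perforated patch; Read-out basis: percent current increase versus pre-compound level; Buffer or medium: pH 7.4 external bath; Replication: duplicates.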

[5] = biological target: Potassium voltage-gated channel subfamily E member 1 (Homo sapiens) + Potassium voltage-gated channel subfamily KQT member 1 (Homo sapiens) (UniProt P15382+P51787); test: KCNQ1-E1 channel activation – thallium flux, CHO-K1 KCNQ1/E1 cells, selectivity assay for KCNQ1 potentiator project, confirmation (AID 493186;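 active = mean duplicate activation above the buffer control mean plus 5 SD of those controls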); settings: FluxOR thallium flux, at 10 µM; active compounds read high
In short: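 system = KCNQ1/E1-expressing stable CHO-K1 cell line | doses = single compound concentration per well | times = dye 90 min, compound 20 min, room temperature | measured by = FluxOR Tl+ flux fluorescence, kinetic read | evaluation = fluorescence rise relative to baseline, as percent of R-L3 response above buffer | controls = buffer and R-L3 | replicates = duplicate wells per compound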

Chain of Potassium voltage-gated channel subfamily E member 1 (Homo sapiens) + Potassium voltage-gated channel subfamily KQT member 1 (Homo sapiens) (P51787 whole entry, looked up): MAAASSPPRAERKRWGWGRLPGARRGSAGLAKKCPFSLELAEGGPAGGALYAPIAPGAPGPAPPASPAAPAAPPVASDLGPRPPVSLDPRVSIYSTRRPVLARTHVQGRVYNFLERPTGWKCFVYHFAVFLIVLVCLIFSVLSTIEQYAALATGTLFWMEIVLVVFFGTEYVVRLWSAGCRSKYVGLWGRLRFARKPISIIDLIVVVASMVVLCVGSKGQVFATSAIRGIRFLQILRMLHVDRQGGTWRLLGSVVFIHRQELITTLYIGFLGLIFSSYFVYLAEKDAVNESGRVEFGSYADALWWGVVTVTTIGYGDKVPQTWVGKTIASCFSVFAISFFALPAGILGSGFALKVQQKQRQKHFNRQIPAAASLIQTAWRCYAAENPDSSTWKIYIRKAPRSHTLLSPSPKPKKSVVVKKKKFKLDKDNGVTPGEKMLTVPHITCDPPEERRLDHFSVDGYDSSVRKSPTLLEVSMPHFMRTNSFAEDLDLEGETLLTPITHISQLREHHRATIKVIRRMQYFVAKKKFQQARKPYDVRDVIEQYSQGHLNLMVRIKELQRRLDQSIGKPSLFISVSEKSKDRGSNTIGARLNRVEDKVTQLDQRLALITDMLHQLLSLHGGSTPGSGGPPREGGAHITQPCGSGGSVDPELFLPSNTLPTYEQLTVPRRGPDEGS
Chain of Potassium voltage-gated channel subfamily KQT member 2 (Rattus norvegicus) (O88943 whole entry, looked up): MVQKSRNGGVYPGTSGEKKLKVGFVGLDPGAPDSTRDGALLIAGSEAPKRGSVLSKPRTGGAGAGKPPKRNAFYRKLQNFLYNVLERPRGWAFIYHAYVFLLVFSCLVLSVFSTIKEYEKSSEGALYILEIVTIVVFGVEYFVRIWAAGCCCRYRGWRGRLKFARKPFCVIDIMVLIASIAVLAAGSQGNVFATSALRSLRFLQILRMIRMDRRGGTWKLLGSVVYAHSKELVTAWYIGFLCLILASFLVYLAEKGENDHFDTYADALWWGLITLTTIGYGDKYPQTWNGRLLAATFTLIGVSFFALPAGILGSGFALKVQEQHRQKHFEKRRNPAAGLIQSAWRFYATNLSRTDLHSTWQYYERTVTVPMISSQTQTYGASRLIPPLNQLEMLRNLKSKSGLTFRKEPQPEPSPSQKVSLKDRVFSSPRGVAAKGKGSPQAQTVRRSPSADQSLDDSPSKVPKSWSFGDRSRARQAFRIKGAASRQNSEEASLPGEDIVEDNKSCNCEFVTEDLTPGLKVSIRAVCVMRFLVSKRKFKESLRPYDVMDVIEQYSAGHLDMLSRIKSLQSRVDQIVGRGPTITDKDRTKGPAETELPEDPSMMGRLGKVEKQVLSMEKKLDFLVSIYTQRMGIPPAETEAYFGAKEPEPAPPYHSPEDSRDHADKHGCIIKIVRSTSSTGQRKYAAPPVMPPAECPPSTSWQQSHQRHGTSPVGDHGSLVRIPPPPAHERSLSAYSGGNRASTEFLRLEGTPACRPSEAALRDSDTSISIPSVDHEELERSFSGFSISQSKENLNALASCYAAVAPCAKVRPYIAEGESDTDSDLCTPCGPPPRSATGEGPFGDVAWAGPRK
Chain of Potassium voltage-gated channel subfamily KQT member 1 (Homo sapiens) (P51787 whole entry, looked up): as the sequence (P51787 whole entry, looked up) above

OCCNCc1cc(Br)ccc1OCc1ccccc1Cl
inactive: outcome [1] | outcome [2] | outcome [3] | outcome [4] | outcome [5]

CCOC(=O)c1oc2ccc(S(=O)(=O)n3nc(-c4ccc(OC)cc4)cc3N)cc2c1C
inactive: outcome [1] | outcome [2] | outcome [3] | outcome [5]
active: current potentiation [4] 15.4%

S=c1[nH]c(-c2cccs2)cn1-c1ccccc1
inactive: outcome [1] | outcome [4] | outcome [5]
active: potentiation [2] 26% | potentiation [3] 151%

CCCCNC(=O)CCc1c(C)nc2c(c(C)nn2-c2ccccc2)c1C
inactive: outcome [1] | outcome [2] | outcome [3] | outcome [4] | outcome [5]

COc1ccc(-c2nonc2NC(=O)c2oc3ccccc3c2C)cc1OC
inactive: outcome [1] | outcome [2] | outcome [3] | outcome [4] | outcome [5]

O=C(NC(=S)Nc1nc2c(s1)CCCC2)c1ccccc1
active: potentiation [2] 26%
inactive: outcome [1] | outcome [3] | outcome [4] | outcome [5]

CC(c1nccs1)N(C)C(=O)CCc1nnc(Cc2c[nH]c3ccccc23)o1 (stereo not given)
inactive: outcome [1] | outcome [2] | outcome [3] | outcome [4] | outcome [5]

Nc1nc(CCl)nc(Nc2ccc3ccccc3c2)n1
inactive: outcome [1] | outcome [2] | outcome [3] | outcome [4] | outcome [5]

COc1ccc(Cn2c(=O)c3[nH]cnc3n(-c3ccccc3C)c2=O)cc1
inactive: outcome [1] | outcome [2] | outcome [3] | outcome [4] | outcome [5]

Cc1ccc(N(C(=O)Cn2nnc(-c3ccccc3F)n2)C(C(=O)NC2CCCC2)c2ccncc2)cc1 (stereo not given)
inactive: outcome [1] | outcome [2] | outcome [3] | outcome [4] | outcome [5]

Cc1ccc(C(=O)CC(=O)c2ccc(C)cc2O)cc1
inactive: outcome [1] | outcome [2] | outcome [3] | outcome [4] | outcome [5]

Cc1[nH]nc(SCC(=O)N2CCCCC2)c1[N+](=O)[O-]
inactive: outcome [1] | outcome [2] | outcome [3] | outcome [4] | outcome [5]

O=[N+]([O-])c1ccc(S(=O)(=O)CC(CN2CCCCC2)N2CCCCC2)cc1 (stereo not given)
inactive: outcome [1] | outcome [2] | outcome [3] | outcome [4] | outcome [5]

COC(=O)CSc1nc(NC(C)C)nc(N(C)C)n1
inactive: outcome [1] | outcome [2] | outcome [3] | outcome [4] | outcome [5]

CCOC(=O)c1cnn(-c2nc(SC)nc3sc4c(c23)CCCC4)c1N
active: potentiation [2] 29.5% | potentiation [3] 142%
inactive: outcome [1] | outcome [4] | outcome [5]

COc1ccccc1C(=O)NNC(=O)c1nn(Cc2ccccc2)c(=O)c2ccccc12
inactive: outcome [1] | outcome [2] | outcome [3] | outcome [4] | outcome [5]

O=C(N1CCCCC1)N1CCN(C(=O)N2CCCCC2)CC1
inactive: outcome [1] | outcome [3] | outcome [4] | outcome [5]
active: potentiation [2] 19%

CCN(C(=O)c1cc2c(=O)[nH]c3ccc(C)cc3c2s1)c1ccccc1F
active: potentiation [2] 25%
inactive: outcome [1] | outcome [3] | outcome [4] | outcome [5]

Cc1ccc(CNc2nc3c([nH]2)c(=O)n(C)c(=O)n3C)cc1
inactive: outcome [1] | outcome [2] | outcome [3] | outcome [4] | outcome [5]

CCOC(=O)C1=C(CC)Nc2ccccc2N=C1NC(=O)CCNC(C)=O
inactive: outcome [1] | outcome [2] | outcome [3] | outcome [4] | outcome [5]

Cc1ccc(-n2ncc3c(=O)n(CC(=O)N4CCN(c5ccccc5F)CC4)cnc32)cc1C
inactive: outcome [1] | outcome [2] | outcome [3] | outcome [4] | outcome [5]

CCOC(=O)c1c(N)sc(N)c1C(=O)OCC
inactive: outcome [1] | outcome [2] | outcome [4] | outcome [5]
active: potentiation [3] 170%

CC(=O)/C(=N/Nc1ccc([N+](=O)[O-])cc1)N1CCCc2ccccc21
inactive: outcome [1] | outcome [2] | outcome [3] | outcome [4] | outcome [5]

Cc1nc(NC(=S)NC(=O)c2ccccc2)sc1C
inactive: outcome [1] | outcome [2] | outcome [3] | outcome [4] | outcome [5]

Cc1ccc(/C(O)=C/C(=O)C(=O)NNC(=O)C(O)(c2ccccc2)c2ccccc2)cc1
inactive: outcome [1] | outcome [2] | outcome [3] | outcome [4] | outcome [5]

Cc1cccc2sc(N(CCCN(C)C)C(=O)c3ccc4ncsc4c3)nc12
inactive: outcome [1] | outcome [2] | outcome [3] | outcome [4] | outcome [5]

COc1ccc(C(=O)/C=C/C(=O)N(CC(=O)NC2CCCCC2)Cc2ccccc2)c(O)c1
active: potentiation [2] 25%
inactive: outcome [1] | outcome [3] | outcome [4] | outcome [5]

COc1c(Br)cc(/C=N/n2c(-c3ccccc3)n[nH]c2=S)c(O)c1Br
inactive: outcome [1] | outcome [2] | outcome [3] | outcome [4] | outcome [5]

CCc1ccc(NC(=O)/C(C#N)=C/c2ccncc2)cc1
inactive: outcome [1] | outcome [2] | outcome [3] | outcome [4] | outcome [5]

CCC1=NN2C(=N)/C(=C/c3ccc(OS(=O)(=O)c4ccccc4)c(OC)c3)C(=O)N=C2S1
inactive: outcome [1] | outcome [2] | outcome [3] | outcome [4] | outcome [5]

Cn1ccnc1C(=O)c1cccc([N+](=O)[O-])c1
inactive: outcome [1] | outcome [3] | outcome [4] | outcome [5]
active: potentiation [2] 18.5%

COc1ccc(NC(=O)CN2CCN(C3c4ccccc4-c4ccccc43)CC2)cc1
inactive: outcome [1] | outcome [2] | outcome [3] | outcome [4] | outcome [5]

Cc1cc(-c2cccs2)c(C#N)c(=S)[nH]1
inactive: outcome [1] | outcome [2] | outcome [3] | outcome [4] | outcome [5]

O=C(O)CCCN1C(=O)/C(=C/c2ccc(-c3nc4ccccc4s3)o2)SC1=S
inactive: outcome [1] | outcome [4] | outcome [5]
active: potentiation [2] 21.5% | potentiation [3] 143%

O=C(NC(=S)Nc1ccc2c(c1)OCCO2)c1cccc2ccccc12
inactive: outcome [1] | outcome [2] | outcome [3] | outcome [4] | outcome [5]

NNc1nc2c(F)cc(F)cc2s1
inactive: outcome [1] | outcome [2] | outcome [3] | outcome [4] | outcome [5]

CCN1CCN(c2ccc(S(=O)(=O)N3CCCC3)cn2)CC1
inactive: outcome [1] | outcome [2] | outcome [3] | outcome [4] | outcome [5]

COc1ccc(CCNC(=O)CCOc2cc(C)ccc2C)cc1OC
inactive: outcome [1] | outcome [2] | outcome [3] | outcome [4] | outcome [5]

Fc1ccc(/C=N/n2c(C3CCCCC3)n[nH]c2=S)cc1
inactive: outcome [1] | outcome [2] | outcome [3] | outcome [4] | outcome [5]

CCOC(=O)c1cccc(NC(=O)CCc2nnc3ccc(N4CCCCC4)nn23)c1
inactive: outcome [1] | outcome [2] | outcome [3] | outcome [4] | outcome [5]

Cc1[nH][nH]c(=O)c1C(c1ccc(-c2ccc(Cl)c(Cl)c2)o1)c1c(C)[nH][nH]c1=O
active: potentiation [2] 30%
inactive: outcome [1] | outcome [3] | outcome [4] | outcome [5]

O=C(NC(=S)NCCC1=CCCCC1)c1ccccc1Br
inactive: outcome [1] | outcome [4] | outcome [5]
active: potentiation [2] 47% | potentiation [3] 186%

C/C(=N\NC(=S)NCCc1ccccc1)c1cccs1
inactive: outcome [1] | outcome [2] | outcome [3] | outcome [4] | outcome [5]

S=C(Nc1ccc(Cl)cc1)c1nc2ccccc2s1
inactive: outcome [1] | outcome [3] | outcome [4]
active: potentiation [2] 47.5% | activation [5] 23.8%

CCOc1cc(CN2CCOCC2)cc(C(C)=O)c1
active: potentiation [2] 23.5%
inactive: outcome [1] | outcome [3] | outcome [4] | outcome [5]

CCOc1cccc(/C=N/NC(=O)C2CCCC2)c1O
inactive: outcome [1] | outcome [2] | outcome [3] | outcome [4] | outcome [5]

S=c1[nH]nc(COc2ccccc2)n1/N=C/c1ccc(Cl)cc1Cl
inactive: outcome [1] | outcome [2] | outcome [3] | outcome [4] | outcome [5]

CC(NC(=O)c1ccco1)C(=O)N(C)Cc1ccc(C(F)(F)F)cc1 (stereo not given)
inactive: outcome [1] | outcome [2] | outcome [3] | outcome [4] | outcome [5]

O=C(NC(=S)Nc1nc(-c2ccccc2)cs1)c1cccs1
active: potentiation [2] 38%
inactive: outcome [1] | outcome [3] | outcome [4] | outcome [5]

Cc1cccc(C(=O)O/N=C(\N)c2cccc([N+](=O)[O-])c2)c1
inactive: outcome [1] | outcome [2] | outcome [3] | outcome [4] | outcome [5]

CCOC(=O)C(Sc1nnc(-c2ccncc2)o1)C(C)=O (stereo not given)
inactive: outcome [1] | outcome [2] | outcome [3] | outcome [4] | outcome [5]

COc1ccc(-c2csc(NC(=S)NC(=O)c3ccco3)n2)cc1Br
active: potentiation [2] 25%
inactive: outcome [1] | outcome [3] | outcome [4] | outcome [5]

COC1(c2ccccc2)NC(=S)NN=C1c1ccccc1 (stereo not given)
inactive: outcome [1] | outcome [2] | outcome [3] | outcome [4] | outcome [5]

CCn1c2ccccc2c2cc(CC(N)=O)ccc21
inactive: outcome [1] | outcome [2] | outcome [3] | outcome [4] | outcome [5]

CCN(CC)C(=S)SCC(=O)Nc1nc(=O)c2ccccc2s1
inactive: outcome [1] | outcome [2] | outcome [3] | outcome [4] | outcome [5]

Cc1ccc(-c2nc(=S)c3c(n2Cc2ccco2)CC(C)(C)OC3)cc1
inactive: outcome [1] | outcome [2] | outcome [3] | outcome [4] | outcome [5]

Oc1c(N=NC(=S)Nc2ccccc2F)c2ccccc2n1Cc1ccc(Cl)cc1
inactive: outcome [1] | outcome [2] | outcome [3] | outcome [4] | outcome [5]

CC1(C)CC(Nc2ccc(Nc3ccccc3)cc2)CC(C)(C)N1
inactive: outcome [1] | outcome [3] | outcome [4] | outcome [5]
active: potentiation [2] 23.5%

O=C(NNc1cc(N2CCOCC2)nc(N2CCOCC2)n1)C12CC3CC(CC(C3)C1)C2
inactive: outcome [1] | outcome [3] | outcome [4] | outcome [5]
active: potentiation [2] 51%
